Reference: ChEMBL document CHEMBL1137481, “Discovery of platelet-type 12-human lipoxygenase selective inhibitors by high-throughput screening of structurally diverse libraries” (Bioorg Med Chem, 2007)

Key:
[1] = target: T1, Polyunsaturated fatty acid lipoxygenase ALOX12 (Homo sapiens) (UniProt P18054); assay: Inhibition of human 12-hLO at 40 uM by HTP assay
T1 sequence (whole entry): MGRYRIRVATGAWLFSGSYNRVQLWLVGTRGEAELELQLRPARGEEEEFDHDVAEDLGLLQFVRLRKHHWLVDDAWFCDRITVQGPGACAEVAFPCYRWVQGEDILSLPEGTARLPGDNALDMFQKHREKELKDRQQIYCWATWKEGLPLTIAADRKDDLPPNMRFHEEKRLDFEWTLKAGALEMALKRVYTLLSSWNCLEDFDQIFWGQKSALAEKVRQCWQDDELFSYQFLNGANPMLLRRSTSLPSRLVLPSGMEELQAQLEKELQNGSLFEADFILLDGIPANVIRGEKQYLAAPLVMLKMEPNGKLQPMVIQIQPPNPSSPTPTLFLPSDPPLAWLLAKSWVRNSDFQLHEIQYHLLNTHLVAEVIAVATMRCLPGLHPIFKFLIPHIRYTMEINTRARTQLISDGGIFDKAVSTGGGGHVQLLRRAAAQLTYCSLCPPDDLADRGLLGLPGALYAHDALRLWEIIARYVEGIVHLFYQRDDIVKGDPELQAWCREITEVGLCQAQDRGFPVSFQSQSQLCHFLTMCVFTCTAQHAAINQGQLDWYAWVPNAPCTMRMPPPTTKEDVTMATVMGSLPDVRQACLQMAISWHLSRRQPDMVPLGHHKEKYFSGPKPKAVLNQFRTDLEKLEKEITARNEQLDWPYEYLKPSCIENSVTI
Method in brief: (§1)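 384-well xylenol orange endpoint assay. 30 µM substrate (arachidonic acid for 12-hLO in 25 mM Hepes pH 8.0; linoleic acid for 15-hLO-1 in 25 mM HEPES pH 7.5), 0.1% Triton X-100. Inhibitor at 40 µM final from DMSO. Reactions started with ~40 nM enzyme and stopped at ~35% completion with 100 µM xylenol orange and 150 µM ferrous ammonium sulfate in 25 mM H2SO4. Read at 560 nm after 30 min dark shaking. Triplicate, normalised to no-enzyme and DMSO controls.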

[2] = target: T1, Polyunsaturated fatty acid lipoxygenase ALOX12 (Homo sapiens); assay: Inhibition of human 12-hLO at 10 uM by MI assay
Method in brief: (§2)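 One-point manual continuous assay at 23 °C, stirred, following conjugated diene at 234 nm. 12-hLO (~40 nM, His6-tagged) with arachidonic acid in 25 mM Hepes pH 8, 0.01% Triton X-100. 15-hLO-1 (~40 nM) with linoleic acid in 25 mM Hepes pH 7.5, 0.01% Triton X-100. 10 µM inhibitor.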

[3] = target: T2, Polyunsaturated fatty acid lipoxygenase ALOX15 (Homo sapiens) (UniProt P16050); assay: Inhibition of human 15-hLO1 at 40 uM by HTP assay; method in brief: as §1
T2 sequence (whole entry): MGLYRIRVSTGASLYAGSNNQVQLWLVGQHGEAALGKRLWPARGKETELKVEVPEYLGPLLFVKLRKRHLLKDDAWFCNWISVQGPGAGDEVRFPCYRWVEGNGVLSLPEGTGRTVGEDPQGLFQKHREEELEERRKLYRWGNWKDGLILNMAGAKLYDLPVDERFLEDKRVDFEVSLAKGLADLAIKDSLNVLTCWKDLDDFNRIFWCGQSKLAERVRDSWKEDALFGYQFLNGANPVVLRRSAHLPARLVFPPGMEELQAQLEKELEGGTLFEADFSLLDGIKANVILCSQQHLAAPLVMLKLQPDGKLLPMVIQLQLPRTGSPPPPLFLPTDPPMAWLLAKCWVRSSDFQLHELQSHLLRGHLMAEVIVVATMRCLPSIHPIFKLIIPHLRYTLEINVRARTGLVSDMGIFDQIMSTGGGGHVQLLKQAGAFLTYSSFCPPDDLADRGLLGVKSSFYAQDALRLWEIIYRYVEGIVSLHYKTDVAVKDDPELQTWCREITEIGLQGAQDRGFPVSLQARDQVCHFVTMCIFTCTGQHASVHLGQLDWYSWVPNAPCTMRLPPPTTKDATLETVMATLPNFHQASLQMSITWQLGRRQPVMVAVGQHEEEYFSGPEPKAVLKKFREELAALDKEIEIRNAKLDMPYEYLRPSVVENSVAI

[4] = target: T2, Polyunsaturated fatty acid lipoxygenase ALOX15 (Homo sapiens); assay: Inhibition of human 15-hLO1 at 10 uM by MI assay; method in brief: as §2
[5] = target: T3, Polyunsaturated fatty acid lipoxygenase ALOX12 (Homo sapiens, UniProt P18054); assay: Inhibition of human 12-hLO
T3 sequence (P18054 whole entry): T1 sequence (whole entry)
Method in brief: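 Rate from conjugated diene formation at 234 nm, room temperature (23 °C), stirred 2 mL reactions. 12-hLO (N-terminal His6-tagged, ~40 nM) with arachidonic acid in 25 mM Hepes pH 8, 0.01% Triton X-100. 15-hLO-1 (His6-tagged, ~40 nM) with linoleic acid, 15-hLO-2 (1 µM, SF9-expressed) with arachidonic acid, both in 25 mM Hepes pH 7.5, 0.01% Triton X-100. Rates at various inhibitor concentrations fit to saturation curve for IC50.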

[6] = target: T4, Polyunsaturated fatty acid lipoxygenase ALOX15 (Homo sapiens, UniProt P16050); assay: Inhibition of human 15-hLO1
T4 sequence (P16050 whole entry): T2 sequence (whole entry)

Homo sapiens = organism: Homo sapiens; assay: Selectivity for 12-hLO over 15-hLO1
Method in brief: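 Ratio of IC50 for 15-hLO-1 over IC50 for 12-hLO. Both come from the 234 nm conjugated-diene rate assay: 12-hLO with arachidonic acid at pH 8, 15-hLO-1 with linoleic acid at pH 7.5, 0.01% Triton X-100, 23 °C. IC50 taken from saturation-curve fits.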

Row | inhibition [1] [%] | inhibition [2] [%] | inhibition [3] [%] | inhibition [4] [%] | IC50 [5] [µM] | SMILES | Ki [5] [µM] | Ki [6] [µM] | Ratio Ki (Homo sapiens)
1 | 71 | 0 | 39 | 0 | – | Oc1cccc2ccc(SSc3ccc4cccc(O)c4n3)nc12 | – | – | –
2 | – | – | – | – | – | C[C@H](NC(=O)[C@H](C[C@H](C)C(Cl)(Cl)Cl)N(C)C(=O)C[C@H](C)C(Cl)(Cl)Cl)c1nccs1 [DYSIDENIN] | 9 | 8 | 1
3 | 47 | 100 | 12 | 36 | 0.58 | COc1c(O)cc2oc3cc(O)c(CC=C(C)C)c(O)c3c(=O)c2c1CC=C(C)C [MANGOSTIN] | – | – | –
4 | 46 | 88 | 0 | 0 | 0.15 | O=C(O)c1cc(C(=O)C(=O)c2cc(C(=O)O)c(O)c3ccccc23)c2ccccc2c1O | – | – | –
5 | 70 | 100 | 37 | 36 | 0.21 | Oc1c(Cl)cc(C(c2cc(Cl)c(O)c(Cl)c2)C(c2cc(Cl)c(O)c(Cl)c2)c2cc(Cl)c(O)c(Cl)c2)cc1Cl | – | – | –

Row | SMILES | inhibition [1] [%] | inhibition [2] [%] | inhibition [3] [%] | inhibition [4] [%] | IC50 [5] [µM] | Ki [5] [µM] | Ki [6] [µM] | Ratio Ki (Homo sapiens)
6 | C[C@H](c1nccs1)N(C)C(=O)[C@H](C[C@H](C)C(Cl)(Cl)Cl)NC(=O)C[C@H](C)C(Cl)(Cl)Cl [NEODYSIDENIN] | – | – | – | – | > 100 | 17 | – | –
